In ChEMBL document CHEMBL1152984, “Design, synthesis, and structure-activity relationships of benzophenone-based tetraamides as novel antibacterial agents” (J Med Chem, 2009):
In brackets after ≈: the same amount, converted by molar mass. Activity calls are given as the source filed them. No cut-off for these calls is given here.

What was measured:
Staphylococcus aureus [1] = experiment: Antibacterial activity against vancomycin-resistant Staphylococcus aureus; assay type: functional
Staphylococcus aureus [2] = experiment: Antibacterial activity against methicillin-resistant Staphylococcus aureus; assay type: functional
Nucleic Acid [3] = experiment: Binding affinity to DNA AT hairpin (5'-CGAAAAACAAAAAGTTTTTCG- 3') oligonucleotide by ethidium bromide displacement assay; assay type: nucleic-acid assay
Summary of the method: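 DNA binding: ethidium bromide (4.0 μM) and AT hairpin (8.0 μM) in 0.1 M Tris-HCl with 25 mM NaCl, pH 7.0, were titrated with compound. Fluorescence (ex 545, em 595 nm) was read after 5 min and corrected for volume. K = K_EB[E]/[agent], where [agent] is the concentration that lowers fluorescence by 50%.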

Nucleic Acid [4] = experiment: Binding affinity to Staphylococcus aureus DNA at 25 to 200 ug/mL by Hoescht dye competition assay; assay type: nucleic-acid assay
Summary of the method: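 Compounds at 25, 50, 100, 150 and 200 mg/L were added in triplicate, and the drop in emission at 461 nm was measured against Hoechst-stained untreated cells.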

Nucleic Acid [5] = experiment: Binding affinity to Escherichia coli DNA at 25 to 200 ug/mL by Hoescht dye competition assay; assay type: nucleic-acid assay
Staphylococcus aureus [6] = experiment: Antibacterial activity against glycopeptide-intermediate Staphylococcus aureus; assay type: functional
Enterococcus = experiment: Antibacterial activity against vancomycin-resistant Enterococcus; assay type: functional
Escherichia coli = experiment: Antibacterial activity against Escherichia coli; assay type: functional
CHO = experiment: Cytotoxicity against CHO cells assessed as cell viability at 25 to 100 times MIC after 24 hrs by MTS assay; assay type: cell-based, Cricetulus griseus; conditions: chinese hamster
Summary of the method: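 CHO cells in RPMI-1640 were seeded at 5000 cells/well, allowed to attach overnight, then exposed to 25, 50 and 100 mg/L for 24 h. MTS was added for 120 min and absorbance read at 505 nm. Results are % versus untreated controls (with or without 5% DMSO), from at least three experiments.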

Staphylococcus aureus [7] = experiment: Antibacterial activity against Staphylococcus aureus assessed as depolarization at […] measured for 60 mins by fluorescence spectrophotometer relative to nisin; assay type: functional, organism-based
Summary of the method: (§1)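 Cells were loaded with 0.4 μM diSC3(5) for 1 h at 37 °C, then KCl was added. After compound addition in a stirred cuvette at 37 °C, fluorescence (ex 622, em 670 nm) was followed for 60 min. Cells plus dye gave the background; the change was expressed as % of the nisin control (100%).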

Staphylococcus aureus [8] = experiment: Antibacterial activity against Staphylococcus aureus ATCC 29213 assessed as inhibition of RNA synthesis at 8 times MIC treated 5 mins before [3H]uridine challenge measured after 30 mins by [3H]uridine incorporation assay; assay type: functional, organism-based
Summary of the method: (§2)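 Cells were added to triplicate wells with compound (0.25-4.0 μg/mL), with 5% DMSO as the no-drug control; protein-synthesis reactions used M9 minimal medium. After 5 min at room temperature, 0.5-1.0 μCi of [3H]thymidine, uridine, N-acetylglucosamine or leucine was added. Reactions ran 15-30 min (60 min for cell wall). Cold-TCA precipitates were filtered, washed and scintillation-counted.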

Staphylococcus aureus [9] = experiment: Antibacterial activity against Staphylococcus aureus ATCC 29213 assessed as inhibition of lipid synthesis at 8 times MIC treated 5 mins before [3H]glycerol challenge measured after 60 mins by [3H]glycerol incorporation assay; assay type: functional, organism-based
Summary of the method: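 S. aureus at early exponential phase, 0.1 mL cells in triplicate tubes with agent (0.25-4.0 μg/mL) or cerulenin control. Pre-incubated 5 min at room temperature before adding [3H]glycerol at 0.5 μCi. After centrifugation, the organic phase was dried and counted by liquid scintillation.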

Staphylococcus aureus [10] = experiment: Antibacterial activity against Staphylococcus aureus ATCC 29213 assessed as inhibition of DNA synthesis at 8 times MIC treated 5 mins before [3H]thymidine challenge measured after 30 mins by [3H]thymidine incorporation assay; assay type: functional, organism-based; summary of the method: as §2
Staphylococcus aureus [11] = experiment: Antibacterial activity against Staphylococcus aureus ATCC 29213 assessed as inhibition of cell wall synthesis at 8 times MIC treated 5 mins before [3H]N-acetylglucosamine challenge measured after 30 mins by [3H]N-acetylglucosamine incorporation assay; assay type: functional, organism-based
Summary of the method: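 Culture added to triplicate wells with agent (0.25-4.0 μg/mL) or 5% DMSO no-drug control. Pre-incubated 5 min at room temperature, then [3H]N-acetylglucosamine at 0.5-1.0 μCi. Stopped with cold 5% TCA and held 30 min on ice. Precipitate filter-collected, washed, and scintillation counted. Vancomycin was the positive control.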

Staphylococcus aureus [12] = experiment: Antibacterial activity against Staphylococcus aureus ATCC 29213 assessed as inhibition of protein synthesis at 8 times MIC treated 5 mins before [3H]leucine challenge measured after 30 mins by [3H]leucine incorporation assay; assay type: functional, organism-based; summary of the method: as §2
Staphylococcus aureus [13] = experiment: Antibacterial activity against Staphylococcus aureus assessed as depolarization at 32 mg/L measured for 60 mins by fluorescence spectrophotometer relative to nisin; assay type: functional, organism-based; summary of the method: as §1
Staphylococcus aureus [14] = experiment: Antibacterial activity against Staphylococcus aureus ATCC 29213 assessed as inhibition of DNA synthesis at 0.5 to 8 times MIC treated 5 mins before [3H]thymidine challenge measured after 30 mins by [3H]thymidine incorporation assay; assay type: functional, organism-based; summary of the method: as §2
Staphylococcus aureus [15] = experiment: Antibacterial activity against Staphylococcus aureus ATCC 29213 assessed as inhibition of RNA synthesis at 0.5 to 8 times MIC treated 5 mins before [3H]uridine challenge measured after 30 mins by [3H]uridine incorporation assay; assay type: functional, organism-based; summary of the method: as §2
Staphylococcus aureus [16] = experiment: Antibacterial activity against Staphylococcus aureus ATCC 29213 assessed as inhibition of protein synthesis at 0.5 to 8 times MIC treated 5 mins before [3H]leucine challenge measured after 30 mins by [3H]leucine incorporation assay; assay type: functional, organism-based; summary of the method: as §2
Staphylococcus aureus [17] = experiment: Antibacterial activity against Staphylococcus aureus ATCC 29213 assessed as inhibition of cell wall synthesis at 0.5 to 8 times MIC treated 5 mins before [3H]N-acetylglucosamine challenge measured after 30 mins by [3H]N-acetylglucosamine incorporation assay; assay type: functional, organism-based
Staphylococcus aureus [18] = experiment: Antibacterial activity against Staphylococcus aureus ATCC 29213 assessed as inhibition of lipid synthesis at 0.5 to 8 times MIC treated 5 mins before [3H]glycerol challenge measured after 60 mins by [3H]glycerol incorporation assay; assay type: functional, organism-based
Summary of the method: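 Lipid synthesis: early-exponential S. aureus was mixed in triplicate with compound (0.25-4.0 μg/mL) or cerulenin. After 5 min at room temperature, [3H]glycerol (0.5 μCi) was added. Mixtures were centrifuged, and the organic phase was dried and counted by liquid scintillation.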

Staphylococcus aureus [19] = experiment: Antibacterial activity against Staphylococcus aureus assessed as depolarization at 4 mg/L measured for 60 mins by fluorescence spectrophotometer relative to nisin; assay type: functional, organism-based; summary of the method: as §1

| Structure (SMILES) | MIC (Staphylococcus aureus [1]) [µg/mL] | MIC (Staphylococcus aureus [2]) [µg/mL] | Ka (Nucleic Acid [3]) [×10⁶ /M] | further results |
| --- | --- | --- | --- | --- |
| Cn1cc(NC(=O)c2ccc(C(O)c3ccc(C(=O)Nc4cc(C(=O)NCCN5CCCC5)n(C)c4)cc3)cc2)cc1C(=O)NCCN1CCCC1 | > 32 | > 32 | 0.175 |  |
| CN1CCN(CCCNC(=O)c2cc(NC(=O)c3ccc(C(=O)c4ccc(C(=O)Nc5cc(C(=O)NCCCN6CCN(C)CC6)n(C)c5)cc4)cc3)cn2C)CC1 | > 32 | > 32 | 0.108 | Activity (Nucleic Acid [4]): inactive; Activity (Nucleic Acid [5]): inactive |
| Cn1cc(NC(=O)c2ccc(C(=O)c3ccc(C(=O)Nc4cn(C)c(C(=O)NCCN5CCCCC5)n4)cc3)cc2)nc1C(=O)NCCN1CCCCC1 | 8 (≈ 10.9 µM) | 4 (≈ 5.43 µM) |  | Activity (Nucleic Acid [4]): Active; Activity (Nucleic Acid [5]): Active |
| CN(C)CCCNC(=O)c1cc(NC(=O)c2ccc(C(=O)c3ccc(C(=O)Nc4cc(C(=O)NCCCN(C)C)n(C)c4)cc3)cc2)cn1C | 16 (≈ 23.4 µM) | 8 (≈ 11.7 µM) | 1 | MIC (Staphylococcus aureus [6]): 8 µg/mL (≈ 11.7 µM) |
| Cn1cc(NC(=O)c2ccccc2)cc1C(=O)NCCN1CCCCC1 | > 32 | > 32 | 0.173 |  |
| Cn1cc(NC(=O)c2ccc(C(=O)c3ccc(C(=O)Nc4cc(C(=O)NCCN5CCCC5)n(C)c4)cc3)cc2)cc1C(=O)NCCN1CCCC1 | 2 (≈ 2.83 µM) | 1 (≈ 1.41 µM) | 0.679 | MIC (Staphylococcus aureus [6]): 0.5 µg/mL (≈ 0.707 µM); Activity (Nucleic Acid [4]): Active; Activity (Nucleic Acid [5]): Active; MIC (Enterococcus): 4 µg/mL (≈ 5.66 µM); MIC (Escherichia coli): 16 µg/mL (≈ 22.6 µM); Activity (CHO): Not Active; Activity (Staphylococcus aureus [7]): Active |
| CN(C)c1ccc(NC(=O)c2nc(NC(=O)c3ccc(C(=O)c4ccc(C(=O)Nc5cn(C)c(C(=O)Nc6ccc(N(C)C)cc6)n5)cc4)cc3)cn2C)cc1 | > 32 | > 32 |  |  |
| Cn1cc(NC(=O)c2ccc(C(=O)c3ccccc3)cc2)cc1C(=O)NCCN1CCCC1 |  |  | 0.106 |  |
| CN(C)c1ccc(NC(=O)c2cc(NC(=O)c3ccc(C(=O)c4ccc(C(=O)Nc5cc(C(=O)Nc6ccc(N(C)C)cc6)n(C)c5)cc4)cc3)cn2C)cc1 | > 32 | > 32 | 0.391 |  |
| CO[C@H]1/C=C/O[C@@]2(C)Oc3c(C)c(O)c4c(O)c(c(/C=N/N5CCN(C)CC5)c(O)c4c3C2=O)NC(=O)/C(C)=C\C=C\[C@H](C)[C@H](O)[C@@H](C)[C@@H](O)[C@@H](C)[C@H](OC(C)=O)[C@@H]1C |  |  |  | Activity (Staphylococcus aureus [8]): Active |
| C/C=C/C/C=C/CCC(=O)[C@H]1O[C@H]1C(N)=O |  |  |  | Activity (Staphylococcus aureus [9]): Active |
| O=C(O)c1cn(C2CC2)c2cc(N3CCNCC3)c(F)cc2c1=O |  |  |  | Activity (Staphylococcus aureus [10]): Active |
| Cn1cc(NC(=O)c2ccc(C(=O)c3ccc(C(=O)Nc4cn(C)c(C(=O)NCCN5CCCC5)n4)cc3)cc2)nc1C(=O)NCCN1CCCC1 | 32 (≈ 45.1 µM) | 32 (≈ 45.1 µM) |  |  |
| Cn1cc(NC(=O)c2ccc(Cc3ccc(C(=O)Nc4cc(C(=O)NCCN5CCCCC5)n(C)c4)cc3)cc2)cc1C(=O)NCCN1CCCCC1 | > 32 | > 32 | 0.0238 |  |
| Cn1cc(NC(=O)c2ccc(C(=O)c3ccc(C(=O)Nc4cc(C(=O)NCCN5CCOCC5)n(C)c4)cc3)cc2)cc1C(=O)NCCN1CCOCC1 | 8 (≈ 10.8 µM) | 4 (≈ 5.41 µM) |  |  |
| CN[C@H](CC(C)C)C(=O)N[C@H]1C(=O)N[C@@H](CC(N)=O)C(=O)N[C@H]2C(=O)N[C@H]3C(=O)N[C@H](C(=O)N[C@H](C(=O)O)c4cc(O)cc(O)c4-c4cc3ccc4O)[C@H](O)c3ccc(c(Cl)c3)Oc3cc2cc(c3O[C@@H]2O[C@H](CO)[C@@H](O)[C@H](O)[C@H]2O[C@H]2C[C@](C)(N)[C@H](O)[C@H](C)O2)Oc2ccc(cc2Cl)[C@H]1O |  |  |  | Activity (Staphylococcus aureus [11]): Active |
| Cn1cc(NC(=O)c2ccccc2)cc1C(=O)NCCN1CCCC1 | > 32 | > 32 | 0.11 |  |
| CC(=O)NC[C@H]1CN(c2ccc(N3CCOCC3)c(F)c2)C(=O)O1 |  |  |  | Activity (Staphylococcus aureus [12]): Active |
| Cn1cc(NC(=O)CCCCCCCCCCCC(=O)Nc2cc(C(=O)NCCN3CCCC3)n(C)c2)cc1C(=O)NCCN1CCCC1 | > 32 | > 32 | 0.021 | Activity (Staphylococcus aureus [13]): inactive |
| Cn1cc(NC(=O)c2ccc(C(=O)c3ccc(C(=O)Nc4cc(C(=O)NCCN5CCCCC5)n(C)c4)cc3)cc2)cc1C(=O)NCCN1CCCCC1 | 1 (≈ 1.36 µM) | 0.5 (≈ 0.68 µM) | 0.931 | MIC (Staphylococcus aureus [6]): 0.5 µg/mL (≈ 0.68 µM); MIC (Enterococcus): 4 µg/mL (≈ 5.44 µM); MIC (Escherichia coli): 16 µg/mL (≈ 21.8 µM); Activity (CHO): Not Active; Activity (Staphylococcus aureus [14]): inactive; Activity (Staphylococcus aureus [15]): inactive; Activity (Staphylococcus aureus [16]): inactive; Activity (Staphylococcus aureus [17]): inactive; Activity (Staphylococcus aureus [18]): inactive; Activity (Staphylococcus aureus [19]): Active |
| Cn1cc(NC(=O)c2ccc(Cc3ccc(C(=O)Nc4cc(C(=O)NCCN5CCCC5)n(C)c4)cc3)cc2)cc1C(=O)NCCN1CCCC1 | > 32 | > 32 | 0.154 |  |
| Cn1cc(NC(=O)c2ccc(C(=O)c3ccc(C(=O)Nc4cn(C)c(C(=O)NCCN5CCOCC5)n4)cc3)cc2)nc1C(=O)NCCN1CCOCC1 | > 32 | > 32 |  |  |
| Cn1cc(NC(=O)CCCCCCCCCCCC(=O)Nc2cc(C(=O)NCCN3CCCCC3)n(C)c2)cc1C(=O)NCCN1CCCCC1 | > 32 | > 32 | 0.0125 |  |
| Cn1cc(NC(=O)c2ccc(C(O)c3ccc(C(=O)Nc4cc(C(=O)NCCN5CCCCC5)n(C)c4)cc3)cc2)cc1C(=O)NCCN1CCCCC1 | > 32 | > 32 | 0.0098 |  |
| Cn1cc(NC(=O)c2ccc(C(=O)c3ccccc3)cc2)cc1C(=O)NCCN1CCCCC1 |  |  | 0.227 |  |
